Here are results for six compounds from ChEMBL document CHEMBL1136747, “Influence of the 5-HT6 receptor on acetylcholine release in the cortex: pharmacological characterization of 4-(2-bromo-6-pyrrolidin-1-ylpyridine-4-sulfonyl)phenylamine, a potent and selective 5-HT6 receptor antagonist” (J Med Chem, 2003).

Data set [1] concerns the target 5-hydroxytryptamine receptor 1D (Homo sapiens, UniProt P28221). Briefly: Binding constant towards serotonin receptor subtype 5-hydroxytryptamine 1D receptor expressed in HEK 293 cells using [3H]LSD as radioligand. Format: cell-based, HEK293.
The target in data set [2] is T1, 5-hydroxytryptamine receptor 6 (Homo sapiens, UniProt P50406). Description: Antagonism assessed in a functional cAMP binding assay using 5-CT to stimulate human 5-hydroxytryptamine 6 receptor expressed in HEK 293 cells. Format: cell-based, HEK293. Conditions: read-out: pA2 (converted). The procedure, abridged: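 Human 5-HT6 receptor stably expressed in HEK-293 cells; adenylate cyclase (cAMP) activity stimulated with 5-CT. 5-CT concentration–response curves were run with increasing antagonist concentrations, and the shift was analysed by Schild analysis, n = 3.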

The test system of another data set is Rattus norvegicus. Description: Ratio of brain/plasma concentration after oral administration in rat expressed as percentage. Format: ADME, organism-based. The gist of the method: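 Rats dosed at 10 mg/kg by oral gavage in PEG/PG/WIP 40/40/20. Brain and plasma concentrations were measured, and the brain/plasma ratio is given as a percentage (average ± SEM).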

Data set [3] has as its target T1, 5-hydroxytryptamine receptor 6. Briefly: Binding constant towards serotonin receptor subtype 5-hydroxytryptamine 6 receptor expressed in HeLa cells using [3H]LSD as radioligand. The format is cell-based. The procedure, abridged:
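Radioligand binding to human recombinant 5-HT6 receptor expressed in HeLa cells with [3H]-LSD. Values are the mean ± SEM of three independent determinations, each run in triplicate.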

Data set [4] is described as follows: In vivo plasma clearance after intravenous administration in rat. Format: ADME, organism-based. To be noted: read-out: Clp. The gist of the method:
(§1)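 Rats were dosed at 10 mg/kg in PEG/PG/WIP 40/40/20, either by oral gavage or intravenously with the same dose and formulation. Plasma concentrations were followed over 8 h. PK parameters were derived as plasma clearance, apparent terminal half-life, bioavailability and steady-state volume of distribution, reported as average ± SEM.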

Data set [5] addresses 5-hydroxytryptamine receptor 2A (Homo sapiens, UniProt P28223). Briefly: Binding constant towards serotonin receptor subtype 5-hydroxytryptamine 2A receptor expressed in 3T3 cells using [3H]-DOB as radioligand.
Data set [6] can be described thus: Half-life period after intravenous administration in rat. The format is ADME, organism-based. Conditions: in vivo. The procedure, abridged: as §1
A short description of data set [7]: Dissociation constant was determined.
Data set [8] is described as follows: Bioavailability after oral administration in rat expressed as percentage. Format: ADME, organism-based. To be noted: in vivo. The gist of the method:
as §1

Data set [9] addresses T2, 5-hydroxytryptamine receptor 2C (Homo sapiens, UniProt P28335).
T2 sequence (P28335 whole entry): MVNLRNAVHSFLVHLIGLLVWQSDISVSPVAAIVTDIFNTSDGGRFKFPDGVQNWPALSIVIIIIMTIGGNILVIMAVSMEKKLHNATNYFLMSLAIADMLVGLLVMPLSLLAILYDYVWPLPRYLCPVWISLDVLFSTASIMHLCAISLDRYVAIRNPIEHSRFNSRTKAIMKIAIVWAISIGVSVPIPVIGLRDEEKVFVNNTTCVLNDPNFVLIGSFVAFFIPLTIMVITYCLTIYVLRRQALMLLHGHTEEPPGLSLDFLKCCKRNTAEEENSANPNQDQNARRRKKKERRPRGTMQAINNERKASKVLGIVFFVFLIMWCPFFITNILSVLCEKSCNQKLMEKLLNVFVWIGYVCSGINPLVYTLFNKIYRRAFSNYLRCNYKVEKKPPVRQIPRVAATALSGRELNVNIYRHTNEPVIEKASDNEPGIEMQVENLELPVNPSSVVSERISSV
Description: Binding constant towards serotonin receptor subtype 5-hydroxytryptamine 2C receptor expressed in 3T3 cells using [3H]5-HT as radioligand. Format: cell-based, NIH3T3.

Data set [10] is described as follows: Partition coefficient (logD7.4). The format is physicochemical. To be noted: octanol/water, pH 7.4.
A short description of data set [11]: Volume of distribution at steady state after intravenous administration in rat. The format is ADME, organism-based. To be noted: in vivo, read-out: Vss. The procedure, abridged:
as §1

For data set [12], the target named is 5-hydroxytryptamine receptor 7 (Homo sapiens, UniProt P34969). Description: Binding constant towards serotonin receptor subtype 5-hydroxytryptamine 7 receptor expressed in CHO cells using [3H]LSD as radioligand. The format is cell-based.
Data set [13] can be described thus: Half-life period after oral administration in rat. The format is ADME, organism-based. Conditions: in vivo. The gist of the method:
as §1

For orientation: Ki means a measure of affinity in units of concentration, obtained from inhibition or displacement. The low end stands for a stronger hold on the target, the high end for a looser hold on the target. One may read the half-life as how long it takes for the measured level to halve. Broadly, the pKa is the negative logarithm of the acid dissociation constant. Low readings indicate a stronger acid or weaker base, high ones a weaker acid or stronger base. A word on the bioavailability: it is the share of a dose that reaches the circulation, judged against a reference dose that is usually intravenous. High values mean good availability, low ones poor availability. Broadly, the logD is the decadic logarithm of the distribution of all forms, ionised or not, between an organic phase and buffer at a given pH. High values mean higher lipophilicity, low ones lower lipophilicity.

Bounds are passed on as bounds.

Sequence of 5-hydroxytryptamine receptor 1D (P28221 whole entry): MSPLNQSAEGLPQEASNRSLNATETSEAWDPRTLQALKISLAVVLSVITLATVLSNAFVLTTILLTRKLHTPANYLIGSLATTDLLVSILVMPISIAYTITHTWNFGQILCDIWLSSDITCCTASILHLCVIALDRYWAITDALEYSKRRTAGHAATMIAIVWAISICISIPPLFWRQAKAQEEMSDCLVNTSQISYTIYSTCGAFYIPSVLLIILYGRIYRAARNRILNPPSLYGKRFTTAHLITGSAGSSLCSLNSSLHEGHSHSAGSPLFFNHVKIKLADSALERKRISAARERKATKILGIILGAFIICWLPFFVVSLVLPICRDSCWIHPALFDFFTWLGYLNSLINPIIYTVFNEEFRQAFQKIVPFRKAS
Sequence of 5-hydroxytryptamine receptor 7 (P34969 whole entry): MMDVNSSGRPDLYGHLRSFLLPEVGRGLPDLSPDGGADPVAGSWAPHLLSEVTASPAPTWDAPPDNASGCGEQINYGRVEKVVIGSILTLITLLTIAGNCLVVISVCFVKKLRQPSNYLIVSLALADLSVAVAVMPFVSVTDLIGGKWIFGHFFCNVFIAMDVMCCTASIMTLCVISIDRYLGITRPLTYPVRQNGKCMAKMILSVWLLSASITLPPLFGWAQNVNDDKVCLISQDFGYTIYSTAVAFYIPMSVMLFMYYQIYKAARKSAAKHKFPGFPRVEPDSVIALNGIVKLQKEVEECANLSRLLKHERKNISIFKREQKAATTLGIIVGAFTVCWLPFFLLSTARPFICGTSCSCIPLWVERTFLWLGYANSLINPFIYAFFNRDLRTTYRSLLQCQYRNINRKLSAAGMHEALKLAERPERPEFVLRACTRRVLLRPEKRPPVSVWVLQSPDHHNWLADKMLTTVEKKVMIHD
T1 sequence (P50406 whole entry): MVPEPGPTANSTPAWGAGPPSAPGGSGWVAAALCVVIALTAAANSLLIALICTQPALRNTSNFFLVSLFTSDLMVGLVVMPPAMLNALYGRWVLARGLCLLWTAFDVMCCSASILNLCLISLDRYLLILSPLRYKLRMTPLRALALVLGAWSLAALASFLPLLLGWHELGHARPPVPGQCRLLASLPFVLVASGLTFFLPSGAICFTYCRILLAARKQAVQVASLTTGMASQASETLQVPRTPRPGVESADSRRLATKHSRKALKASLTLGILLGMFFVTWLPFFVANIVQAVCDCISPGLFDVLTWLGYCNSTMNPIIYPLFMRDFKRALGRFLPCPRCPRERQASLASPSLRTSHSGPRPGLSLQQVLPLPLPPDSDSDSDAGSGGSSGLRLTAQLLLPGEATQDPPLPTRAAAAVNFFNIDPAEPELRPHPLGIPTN
Sequence of 5-hydroxytryptamine receptor 2A (P28223 whole entry): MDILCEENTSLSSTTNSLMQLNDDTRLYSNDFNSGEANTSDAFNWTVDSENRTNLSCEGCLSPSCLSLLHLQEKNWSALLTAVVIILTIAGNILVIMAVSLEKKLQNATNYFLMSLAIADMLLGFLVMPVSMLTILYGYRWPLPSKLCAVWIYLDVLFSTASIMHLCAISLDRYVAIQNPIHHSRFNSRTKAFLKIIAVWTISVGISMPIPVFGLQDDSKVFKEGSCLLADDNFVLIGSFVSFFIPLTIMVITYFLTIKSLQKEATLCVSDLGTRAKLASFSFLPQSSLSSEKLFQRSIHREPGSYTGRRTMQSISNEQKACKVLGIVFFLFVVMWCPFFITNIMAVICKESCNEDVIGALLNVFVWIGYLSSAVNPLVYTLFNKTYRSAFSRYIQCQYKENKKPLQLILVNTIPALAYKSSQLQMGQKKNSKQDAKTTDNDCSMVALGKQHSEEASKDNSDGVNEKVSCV

With `Nc1ccc(S(=O)(=O)c2cc(Br)nc(N3CCCC3)c2)cc1`, the Ki in data set [1] is greater than 100000 nM; in data set [3] it was 1 nM; in [5], 1450 nM; in [9], greater than 10000 nM; in [12], greater than 100000 nM. Also, the Kb in data set [2] is 3.16 nM. In addition, the Ratio in the data set on Rattus norvegicus is 24%. In addition, in [4], the clearance amounted to 20 mL/min/kg. In addition, the half-life in [6] is 3.7 h; in [13], 3 h. In data set [7], this compound returned a pKa of less than 2. Further, the bioavailability in data set [8] turned out to be 46%. Further, the logD in [10] came to 3.3. The Vd in [11] was 1.4 L/kg.

As for `CNc1cc(S(=O)(=O)c2ccc(N)cc2)cc(Br)n1`, the Ki is greater than 10000 nM in data set [1], 2.29 nM in data set [3], greater than 10000 nM in data set [9] and greater than 10000 nM in data set [12].

Regarding `CNc1cc(S(=O)(=O)Nc2ccc(N)cc2)cc(Br)n1`, the Ki in [3] was 42.7 nM.

`Nc1ccc(S(=O)(=O)c2cc(Br)nc(N3CCNCC3)c2)cc1`: the Ki in data set [1] is 1120 nM; in data set [3], 0.115 nM; in [9], 20.4 nM; in data set [12], greater than 10000 nM.

Take `Nc1ccc(S(=O)(=O)c2cc(Br)nc(Br)c2)cc1`: the inhibition constant (Ki) in data set [3] is 53.7 nM.

Consider `CNc1cc(NS(=O)(=O)c2ccc(N)cc2)nc(NC)n1`, for which the Ki in data set [1] was greater than 10000 nM; in data set [3] it was 55 nM; in data set [5] it was greater than 10000 nM; in data set [9], greater than 10000 nM; in data set [12], greater than 10000 nM.
